Measured values published in ChEMBL document CHEMBL1121800, “Fibrin Polymerization. 1. Alkylating peptide inhibitors of fibrin polymerization” (1981).
Where a SMILES comes first, the peptide text is derived from it. [ ]: non-standard residue; d: D form. The star is where a group is joined. Phe(4-NO2) = N[C@@H](Cc1ccc([N+](=O)[O-])cc1)C(=O)O; Chlorambucil = O=C(CCCc1ccc(N(CCCl)CCCl)cc1)*; Phe(4-NH2) = Nc1ccc(C[C@H](N)C(=O)O)cc1

What was measured:
Format in all cases: functional
[1] = Compound was evaluated for its ability to inhibit the thrombin-initiated clotting time of citreated human plasma.; parameters: concentration or dose not given beside the values
Method in brief: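 Bovine thrombin in saline, dosed to give a 20 s clot, added to 200 µL citrated human plasma plus 100 µL saline containing peptide at 37 °C. Time to first clot recorded. Chlorambucil peptides came from DMSO stock diluted in saline; optional 15 min, 4 °C preincubation with plasma or thrombin. Molar activity from dose-response slope versus reference, with molarity from amino acid analysis.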

[2] = species on record: Homo sapiens; test: Compound was evaluated for its ability to inhibit fibrin polymerization.; parameters: concentration or dose not given beside the values; conditions: dose or concentration not given here
Method in brief: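 Fibrin monomer from human fibrinogen (8.3 mg protein/mL solution) diluted into phosphate buffer (80 mM, pH 6.3) containing peptide; reaggregation followed at 350 nm. Optional preincubation: peptide in 1 M NaBr/0.05 M NaOAc pH 5.3 with monomer, 15 min, room temperature, before buffer addition. Molar activity from linear dose-response slope versus reference tetrapeptide, averaged values.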

[3] = molecular target: Prothrombin (Homo sapiens) (UniProt P00734); test: Compound was evaluated for its ability to inhibit thrombin catalyzed amidolysis; conditions: concentration not given here
Method in brief: (§1)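 Thrombin (0.5 unit) at 37 °C with 0.25 mL of 1 mM Tos-Gly-Pro-Arg-p-nitroanilide, 0.25 mL saline containing 2 mg/mL peptide, and 1.5 mL saline. Chromophore read at 405 nm. Where indicated, peptide and thrombin were preincubated 15 min at 4 °C before substrate addition.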

[4] = molecular target: Prothrombin (Homo sapiens) (UniProt P00734); test: Compound was evaluated for its ability to inhibit thrombin catalyzed amidolysis.; parameters: concentration or dose not given beside the values; conditions: concentration not given here; method in brief: as §1
[5] = Relative potency was determined

inhibition [3] | inhibition [4] | SMILES | Inhibition [1] | inhibition [2] | Relative potency [5]
– | 0% | NCC(=O)N1CCC[C@H]1C(=O)N[C@@H](CCCN=C(N)N)C(=O)N1CCC[C@H]1C(=O)N[C@@H](Cc1ccc(N)cc1)C(=O)O (H-GPRP[Phe(4-NH2)]-OH) | 81% | 105% | –
– | 0% | NCC(=O)N1CCC[C@H]1C(=O)N[C@@H](Cc1ccc([N+](=O)[O-])cc1)C(=O)N1CCC[C@H]1C(=O)O (H-GP[Phe(4-NO2)]P-OH) | 0% | – | –
– | 0% | NCC(=O)N[C@@H](Cc1ccc([N+](=O)[O-])cc1)C(=O)N[C@@H](CCCN=C(N)N)C(=O)N1CCC[C@H]1C(=O)O (H-G[Phe(4-NO2)]RP-OH) | 10% | – | –
– | 0% | NCC(=O)N1CCC[C@H]1C(=O)N[C@@H](CCCN=C(N)N)C(=O)N[C@@H](Cc1ccc([N+](=O)[O-])cc1)C(=O)O (stereo in doubt; 9) [listing 2 of 2 here] | – | 0% | –
– | 0% | NCC(=O)N1CCC[C@H]1C(=O)N[C@@H](CCCN=C(N)N)C(=O)N1CCC[C@H]1C(=O)N[C@@H](Cc1ccc([N+](=O)[O-])cc1)C(=O)O (stereo in doubt; 10) [listing 2 of 2 here] | – | 88% | 0.83
– | 0% | NCC(=O)N1CCC[C@H]1C(=O)N[C@@H](CCCN=C(N)N)C(=O)N[C@@H](Cc1ccc([N+](=O)[O-])cc1)C(=O)O (stereo in doubt; 19) [listing 2 of 2 here] | – | – | –
– | 0% | NCC(=O)N1CCC[C@H]1C(=O)N[C@@H](CCCN=C(N)N)C(=O)N1CCC[C@H]1C(=O)N[C@@H](Cc1ccc([N+](=O)[O-])cc1)C(=O)O (stereo in doubt; 20) | – | – | –

The remaining lines, values behind:

SMILES | inhibition [3] | inhibition [4] | Inhibition [1] | inhibition [2] | Relative potency [5]
N=C(N)NCCC[C@H](NC(=O)[C@@H]1CCCN1C(=O)CCCc1ccc(N(CCCl)CCCl)cc1)C(=O)N1CCC[C@H]1C(=O)O | – | – | 0% | – | –
N=C(N)NCCC[C@H](NC(=O)CCCc1ccc(N(CCCl)CCCl)cc1)C(=O)N1CCC[C@H]1C(=O)O | – | – | 0% | – | –
NCC(=O)N1CCC[C@H]1C(=O)N[C@@H](CCCN=C(N)N)C(=O)N1CCC[C@H]1C(=O)O | 0% | – | 100% | 100% | –
N=C(N)NCCC[C@H](NC(=O)[C@@H]1CCCN1C(=O)CNC(=O)CCCc1ccc(N(CCCl)CCCl)cc1)C(=O)N1CCC[C@H]1C(=O)O (Chlorambucil-GPRP-OH) | – | – | 0% | – | –
NCC(=O)N1CCC[C@H]1C(=O)N[C@@H](CCCN=C(N)N)C(=O)N[C@@H](Cc1ccc(N)cc1)C(=O)O (H-GPR[Phe(4-NH2)]-OH) | – | 0% | 5% | 22% | 0.22
NCC(=O)N1CCC[C@H]1C(=O)N[C@@H](CCCN=C(N)N)C(=O)N[C@@H](Cc1ccc([N+](=O)[O-])cc1)C(=O)O (stereo in doubt; 9) [listing 1 of 2 here] | – | – | 2% | – | –
NCC(=O)N1CCC[C@H]1C(=O)N[C@@H](CCCN=C(N)N)C(=O)N1CCC[C@H]1C(=O)N[C@@H](Cc1ccc([N+](=O)[O-])cc1)C(=O)O (stereo in doubt; 10) [listing 1 of 2 here] | – | – | 73% | – | –
NCC(=O)N1CCC[C@H]1C(=O)N[C@@H](CCCN=C(N)N)C(=O)N[C@@H](Cc1ccc([N+](=O)[O-])cc1)C(=O)O (stereo in doubt; 19) [listing 1 of 2 here] | – | – | 14% | – | –
